Drawing on PubChem BioAssay AID602134 (Broad Institute, 2011), this text covers outcome for one molecule.

Molecules are shown by their SMILES. The source made the active and inactive calls.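 Rule for the calls: active = falling transferrin uptake with a fitted half-maximal potency at or below twice the top valid tested dose; inconclusive = flat fit with a 30 to 70% drop, or poor fit; inactive = the rest.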

This assay is described as follows: transferrin receptor uptake blockade – imaging, Alexa594-transferrin, dry powder, selectivity assay for SR-BI HDL uptake inhibitor project, dose response (AID 602134). The procedure, abridged:
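test system = mSR-BI cells | incubation = transferrin uptake 30 min at 37 °C, stopped on ice | measured by = high-content fluorescence imaging of Alexa-594 transferrin, DAPI nuclear stain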

For the molecule `CC1CCC/C=C/C2CC(O)CC2C(O)/C=C\C(=O)O1` (stereo unspecified), the outcome was inactive.
